Results published in ChEMBL document CHEMBL1138002, “Synthesis and biological evaluation of thiazolidine-2,4-dione and 2,4-thione derivatives as inhibitors of translation initiation” (2004).

What was measured:
Format in all cases: functional
[1] = Ratio of intensity of phosphorylation of phosphorylated eIF2a to the intensity of the total eIF2a was determined
Outline: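 Cells exposed to drug at 5 µM; extracts analysed by Western blot with phospho-Ser51-specific rabbit anti-eIF2a and mouse monoclonal total eIF2a antibodies, quantified by infrared imaging. Phospho/total eIF2a intensity ratio normalized to DMSO; TRO positive, DMSO negative control; mean ± SD of three determinations.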

[2] = test system: A549; assay: Inhibition of human lung cancer cell line (A549) growth by 50% in sulforhodamine-B assay
Outline: (§1)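 Human A549 lung cancer cells; growth inhibition read by sulforhodamine B assay, staining cellular protein content. GI50 taken as concentration needed to inhibit 50% of cell proliferation. DMSO negative control, troglitazone (TRO) positive control; mean ± SD from three determinations.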

[3] = test system: A549; assay: Inhibition of human lung cancer cell line (A549) by 50% in sulforhodamine B assay; outline: as §1

Row | Structure (SMILES) | GI50 [2] | GI50 [3] | Ratio [1]
1 | COc1ccc(OCc2ccccc2)c(/C=C2\SC(=O)NC2=O)c1 | 14 µM |  | 0.98
2 | CC(C)(C)c1ccc(-c2ccc(OCc3ccccc3)c(/C=C3\SC(=O)NC3=O)c2)cc1 | 2 µM |  | 1.16
3 | O=C1NC(=S)S/C1=C\c1cc(N2CCOCC2)ccc1OCc1ccccc1 | 5 µM |  | 0.92
4 | COc1ccc(OCc2ccccc2)c(/C=C2\SC(=S)NC2=O)c1 | 7 µM |  | 0.94
5 | O=C1NC(=S)SC1Cc1cc(Cl)ccc1OCc1ccccc1 (stereo not given) | 29 µM |  | 1.25
6 | O=C1NC(=S)S/C1=C\c1cc(Cl)ccc1OCc1ccccc1 | 5 µM |  | 1.76
7 | CC(C)(C)c1ccc(OCc2ccccc2)c(/C=C2\SC(=S)NC2=O)c1 | 7 µM |  | 1.97
8 | CC(C)(C)c1ccc(OCc2ccccc2)c(/C=C2\SC(=O)NC2=O)c1 | 2 µM |  | 6.98
9 | Cc1c(C)c2c(c(C)c1O)CCC(C)(COc1ccc(CC3SC(=O)NC3=O)cc1)O2 (stereo not given) [TROGLITAZONE] |  | 15 µM | 2.12
10 | O=C1NC(=O)/C(=C/c2cc(Cl)ccc2OCc2ccccc2)S1 | 5 µM |  | 4.52
11 | O=C1NC(=O)/C(=C/c2cc(F)ccc2OCc2ccccc2)S1 | 4 µM |  | 0.72
12 | O=C1NC(=S)S/C1=C\c1cc([N+](=O)[O-])ccc1OCc1ccccc1 | 5 µM |  | 3.49
13 | O=C1NC(=S)S/C1=C\c1cc(N2CCCCC2)ccc1OCc1ccccc1 | 3 µM |  | 0.75
14 | CC(C)(C)c1ccc(OCc2ccccc2)c(CC2SC(=O)NC2=O)c1 (stereo not given) |  | 12 µM | 0.79
15 | O=C1NC(=S)S/C1=C\c1cc(F)ccc1OCc1ccccc1 | 9 µM |  | 5.02

The remaining compounds from weak to strong by GI50 [2], led by results:

Row | GI50 [2] | GI50 [3] | Structure (SMILES) | Ratio [1]
16 | 35 µM |  | O=C1NC(=O)/C(=C/c2ccccc2OCc2ccccc2)S1 | 0.92
17 | 14 µM |  | O=C1NC(=O)/C(=C/c2cc([N+](=O)[O-])ccc2OCc2ccccc2)S1 | 0.89
18 | 13 µM |  | O=C1NC(=S)S/C1=C\c1ccccc1OCc1ccccc1 | 1.17
19 | 8 µM |  | Cc1ccc(OCc2ccccc2)c(/C=C2\SC(=O)NC2=O)c1 | 1.94
20 | 7 µM |  | O=C1NC(=S)S/C1=C\c1cc(Br)ccc1OCc1ccccc1 | 1.4
21 | 6 µM |  | Cc1ccc(OCc2ccccc2)c(/C=C2\SC(=S)NC2=O)c1 | 4.15
22 | 5 µM |  | O=C1NC(=O)/C(=C/c2cc(Br)ccc2OCc2ccccc2)S1 | 4.05
23 | 4 µM |  | O=C1NC(=S)S/C1=C\c1cc(-c2ccccc2)ccc1OCc1ccccc1 | 2.35
24 | 2 µM |  | CC(C)(C)c1ccc(-c2ccc(OCc3ccccc3)c(/C=C3\SC(=S)NC3=O)c2)cc1 | 1.37
25 | 2 µM |  | O=C1NC(=O)/C(=C/c2cc(-c3ccccc3)ccc2OCc2ccccc2)S1 | 0.76
